Laboratory results as given in the RNAGym collection of RNA variant scans (doi:10.1126/science.aae0568).
Fewer inactive variants are shown than the library holds.

B1: tRNA (parent)
chain: GUUCCGUUGGCGUAAUGGUAACGCGUCUCCCUCCUAAGGAGAAGACUGCGGGUUCGAGUCCCGUACGGAACG

Variants of: B1
Assay: yeast fitness relative to wild type (ratio to wild type); higher = fitter; tRNA-Arg(CCU), competitive growth, 37 C, YPD
How it was run: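 Start and end populations of a pooled competition were compared by 100-nucleotide paired-end sequencing of gene amplicons. The Saccharomyces cerevisiae strains carried tRNA-Arg(CCU) gene variants at the native genomic locus, synthesised with a 3% per-site mutation rate at 69 sites, and competed in YPD at 37°C for 24 hours in six parallel replicates. Darwinian fitness relative to wild type was based on the change in genotype frequencies. Genotypes required ≥ 100 starting reads, and estimates < 0.5 were set to 0.5.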

Variant	yeast fitness
C49U C61U A70G	0.831
C49G U53C C60A	≤ 0.5
C49G G56C A70C	≤ 0.5
G52U C55A	0.555
G48C G56A	0.905
U53A C55G	0.588
C55G A69C	0.593
U53A C62G	0.598
C49U C60A A70G	0.546
C49A G67C	0.825
G52A A57G	0.852
U54C G68C	0.776
C49U G58A	0.948
G48C U53C	0.694
G48C U53G	0.635
G52C A65U G67C	≤ 0.5
U53A G67U	0.657
G52A C66A A69U	0.551
G52C C55U G63A A65U	≤ 0.5
U53C G67A	0.808
C49U G50A	0.93
U54C C61A G68U	≤ 0.5
G50A C62A	0.875
G48C G63C	0.705

Variant	yeast fitness
G50C U53C	0.614
G51C C60G G67U	≤ 0.5
C49U C61A A65U	≤ 0.5
C49G A69C	0.766
C49G A69U	0.955
C55A A69C	0.613
U53A G68C	0.6
G52C A69U	0.707
U54A A57C	0.555
G50C C55G C60A	0.63
C49U C62G	0.704
G51A A57U A65U	≤ 0.5
C49A G63A	0.582
C49U U53A G68A	≤ 0.5
C49G C55A C60U C66A	≤ 0.5
G50C A57G	0.789
G52A G58A C60G	≤ 0.5
G50C G52A	0.607
G50A A65G	1.03
G50A A65C	0.887
G52U A65G	0.793
G52A C62U	0.765
G51C U59G	0.508
U54G C55U	0.511

Variant	yeast fitness
C49G C60U	0.692
G48U C61A	≤ 0.5
G48C G52C	0.552
C49G G68C A70C	0.623
C49A C62U C66U	0.585
G50A C55U G67C	0.563
U53A A70C	0.769
G50A C61U	0.863
C49G U59G	0.635
C55G A70C	0.566
C55G A70U	0.653
G48C G52C A57C G58A	≤ 0.5
C49A U53C C62G	0.598
G52C C61U	0.66
G52C C61A	≤ 0.5
C49U A57U U59C	0.536
C55A G63A	0.55
C49U A65U A69U	0.861
C49U G63C	0.703
C49U G63A	0.908
C49G A70U	0.872
C49G A70G	0.832
C49G A70C	0.845
G50C A65G	0.766

Variant	yeast fitness
G51C C60U G63A U64G	≤ 0.5
G51A C55G	0.648
C55G G63A	0.622
C55G G63C	0.636
G51U A70G	0.707
C55G A65G C66G	0.567
G52C G63C A69C	≤ 0.5
C55A A57C G58A	≤ 0.5
U54A C62G	0.637
U54A C62A	0.595
U53G U54A C62U	0.549
G50U G68C	0.804
G51A A65U A69C	≤ 0.5
U53A U59C	0.555
G51A G63U C66A	≤ 0.5
U54C G67A	0.817
U54C G67C	0.944
C49U G52A	0.748
G52C C62U	0.559
U54G C61U G67C	≤ 0.5
U53G G63A	0.553
G52C G67A	0.709
G50C G56A	0.635
G51A G56A C62G	≤ 0.5

Variant	yeast fitness
U54C C60G	0.539
G48C C62U	0.899
C49A C62U	0.717
G51C C62G G68A A70U	≤ 0.5
U54A C55A C66G	0.714
U53G G56C G67A	≤ 0.5
C49A C60G	0.638
G50A A57C C66U	≤ 0.5
U54A A69U	0.671
U54C A57U	0.595
C49U C55U A69C	0.665
C49U C55A C60A	≤ 0.5
U53A A57U C60A A70U	≤ 0.5
U53A C66U	0.709
G50C U59A	0.703
C49U A70G	1.07
C49A C55G	≤ 0.5
U54G G67C	≤ 0.5
U54G G67A	0.637
C55A C61A	0.579
G52C C55U A65U	≤ 0.5
G48C A65C C66G	0.557
C55A A65U	0.572
C49U C55U C61A	≤ 0.5

Variant	yeast fitness
G48C G56A A70U	0.918
G50A C60U	0.819
G50A C60G	0.748
U53G U64G A69C	0.841
C55G C62A	0.619
C55G C62G	0.602
G48C A70U	1
U53G A57G C62U	0.62
G51A U53G G58A	≤ 0.5
C49A U59A	0.681
G52A A57G G58A	0.565
G51A C60U G68A	≤ 0.5
G48C G50A	0.651
C55G C60G	≤ 0.5
U54G G63U	≤ 0.5
C55A G56A	0.514
G48C C61G A65U	≤ 0.5
U54C C55A	0.635
U54C C55U	0.72
C49G G63C G68U	0.522
G48C C66A	0.633
C49U U59C C62G	0.503
C49U U64A A69U	0.558
G48C C62U G68C	0.557

Variant	yeast fitness
U54C A70G	0.973
U54C A70C	0.925
C49U G51C A69C	≤ 0.5
G51A C61U A65G A69C	1.07
G51A G58C	0.901
C49U C61U	0.814
C49U C61A	0.57
G48C G67A	0.873
G48C G67U	0.811
U54G C55G A65U	≤ 0.5
C55A C66G	≤ 0.5
C55A C66U	0.694
G50A G63C	0.737
C55A C62G G67A	≤ 0.5
G52A A70U	0.767
G50A U59A G67C	≤ 0.5
G48A U64G	1
C49A C61G	0.541
C49A C61U	0.607
G50C C55U	0.716
G50C C55G	0.56
G48C A57G G63A	≤ 0.5
G52A G56A A65U A70G	≤ 0.5
U53C G58C	0.977

Variant	yeast fitness
G51C C61G A70C	0.542
G48C C49U A70C	0.592
U53A C62U A69U	≤ 0.5
C49U C55U	0.649
C49U C55A	0.557
G50A U53A A57G G58A A69C	0.657
G50C C62G C66U	0.968
G52A G67A	0.831
U54A A65G	0.584
U54A A65U	0.618
C49U U54C A70C	0.617
C55G A57U G67A	≤ 0.5
G51A C61A G68C	≤ 0.5
U54A A57U G63C A69U	≤ 0.5
G52A A65C	0.848
U53C G68C	0.846
U53C A70U	0.848
G48C G51C A69U	≤ 0.5
C49U A65U	0.91
C49U A65C	0.935
G52A C61U G68A	0.561
G51A C60G A65C	≤ 0.5
U53C C61A G68A	0.58
U54G U59C A69U	≤ 0.5

Variant	yeast fitness
C49G G56A A69C	0.73
U53C A57G	0.79
U53C A57C	0.54
G50C U54C	0.635
C55A G58A	0.55
C55A G58C	0.534
C49G U53C	0.723
U54C U59G A70G	0.615
U53G A57G	0.584
C49U A57U	0.632
U54A U59C C61G	≤ 0.5
C49A A57C A69U	0.528
C49A A57C A69C	≤ 0.5
G52C C66A	0.538
G52C C66G	0.6
G48A U54G A70U	≤ 0.5
G50C C61U	0.609
G52C A57U A69U	≤ 0.5
G50A A69C	0.74
C49G U53A A70G	≤ 0.5
C49G G58A	0.844
C49G A57C G67U	0.576
G52C G68A	0.583
G52A C60U	0.579

Variant	yeast fitness
G51A C60U G67A	0.567
G51C A65G	0.593
G51C U53A	0.544
C49U C61G A69C	0.559
U53A C60G G67A A70C	≤ 0.5
C55A U64A	0.619
U53A G56A A65U	≤ 0.5
C55G G56C	≤ 0.5
U53C C60G	0.784
G51A U59C	0.692
U53C A57C A65U	≤ 0.5
C49G C62A	0.845
C55A A57G U64A	≤ 0.5
G50A C55G	0.514
G50A C55U	0.893
G50A G58C C66U	0.649
U53A C60G	0.617
G50C G51A	0.76
C49A C61U C62A G67C	≤ 0.5
C49A A70G	0.675
G50A U53A C61U	0.532
G50C U54A C61A	0.676
C49G G56C	0.641
G48C C62G A65U	≤ 0.5

Variant	yeast fitness
U54G A57U A65U	≤ 0.5
G51A U64C G67C A69G	0.854
C49G U59A G63A	0.564
G52A U59A C61A	≤ 0.5
G48C G50A G67A	≤ 0.5
C49A G52A C61U	≤ 0.5
C49U C60A C61A	0.574
C49G G52C	0.664
G48C A69U	0.95
G52A G58C	0.801
G48C G56A C61A	≤ 0.5
U54C A57G G63C A65C	≤ 0.5
U54G G68A	0.541
C55G G58A A69C	≤ 0.5
C49G U64G A65G A70U	0.683
G52A U54A	0.537
C55A U59G A65C	≤ 0.5
G48C C60A	0.644
C49G G56C G67C	≤ 0.5
U53C C62U	0.737
G51U A69C	0.824
U54A C62U G68A	0.504
U54A C62U G68U	≤ 0.5
C49G U64C	0.972

Variant	yeast fitness
C49A A69U	0.681
C49A A69C	0.709
G52C G63C	0.577
C55A U59C	0.647
C49U U53A	0.791
C49U U59C	0.91
C49U G68U	0.976
C49U G68A	0.85
C49G C55G C61G	0.558
G50A U54G	0.559
G51A A57U A65U G68A A70U	≤ 0.5
C49G G67U	0.695
C49G G67A	0.908
G48C U59G	0.722
G48C U59C	0.929
C49U U54A C55G	≤ 0.5
G51A U54C	0.715
G52A G56C	0.687
G52A G56A	0.727
G50A G52C	0.663
G50C C60U C62A	0.676
G48C C55A C61U	≤ 0.5
U54G G58A	0.544
C49G G50A G68C A69G	≤ 0.5

Variant	yeast fitness
U54C A65U	0.894
C49A A57C A65G	≤ 0.5
C55G A57U C62U	0.544
G50C G68C	0.715
U53C U64C	0.817
C49U A65C A70G	0.768
C49A G56C G58C	≤ 0.5
C49A U64G A69C	0.592
G52A C66G G68C	0.65
U54G A57G	0.615
G51A U53A	0.534
C49U U59G C60U	≤ 0.5
U53A C55A C62U G63A A65U	≤ 0.5
U54G C60G G63C	≤ 0.5
G50C C55A A57C	0.559
G52A A69C	0.738
C55A G67A	0.658
G51C C61U	0.604
G52C C55U	0.522
C49G G50C A65U	0.544
C49U G58C C62G A69C	0.559
C49U G51A A69U	0.573
U54G G63C A69C	0.535
G52C U64G	0.614

Variant	yeast fitness
G50A G67C G68U	≤ 0.5
C49U U54G	0.562
C49A G56C G68C	0.574
G50A A70C	0.823
G51A G52U C62A	≤ 0.5
G48C A65G G67C	≤ 0.5
G50A A57C	0.611
G50C A57C C61U	0.613
U54C C66G	0.803
C49G G58A C66G	0.564
G48C A65C	0.989
C49G U53A C66U	≤ 0.5
C55G C66G	0.768
C55A C62A	0.518
C55G G58C	0.587
C49A G67A G68U	≤ 0.5
U53C G56A	0.802
C55A A70G	0.557
G52C G56C	≤ 0.5
C55A C61U G68A A70G	≤ 0.5
G51C G56A G58C	≤ 0.5
G48C G67C A70U	0.53
